Results: ChEMBL document CHEMBL3621107, “Ring fusion strategy for synthesis and lead optimization of sulfur-substituted anthra[1,2-c][1,2,5]thiadiazole-6,11-dione derivatives as promising scaffold of antitumor agents” (Eur J Med Chem, 2015)

Legend:
[1] = system: Malme-3M; assay: Cytotoxicity against human MALME-3M cells assessed as cell growth at 10 uM after 48 hrs by SRB assay relative to control; assay type: functional; details: read-out: Activity
Summary of the method: (§1)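 First-stage NCI-60 screen by the NCI Developmental Therapeutics Program. Each compound was tested once at a single concentration of 10 μM against the 60-cell-line panel. Growth percentage was reported for each cell line.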

[2] = system: HOP-92; assay: Cytotoxicity against human HOP92 cells assessed as cell growth at 10 uM after 48 hrs by SRB assay relative to control; assay type: functional; details: HOP-92, 48 h, read-out: Activity; summary of the method: as §1
[3] = system: MDA-MB-468; assay: Cytotoxicity against human MDA-MB-468 cells assessed as cell growth at 10 uM after 48 hrs by SRB assay relative to control; assay type: functional; details: MDA-MB-468, 48 h, read-out: Activity
Summary of the method: (§2)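 First-stage NCI DTP one-dose screen against the 60 human tumour cell line panel. Compounds were tested at a single 10 μM level, and results are given as growth percentage.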

[4] = Cytotoxicity against human Hs578T cells assessed as cell growth at 10 uM after 48 hrs by SRB assay relative to control; assay type: functional; details: Hs-578T, read-out: Activity; summary of the method: as §1
[5] = system: SNB-75; assay: Cytotoxicity against human SNB75 cells assessed as cell growth at 10 uM after 48 hrs by SRB assay relative to control; assay type: functional; details: SNB-75, 48 h, read-out: Activity
Summary of the method: (§3)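 NCI-60 one-dose screen run by NCI DTP: each cell line exposed to a single 10 µM dose, and percentage growth recorded against untreated growth.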

[6] = system: HCT-116; assay: Cytotoxicity against human HCT116 cells assessed as cell growth at 10 uM after 48 hrs by SRB assay relative to control; assay type: functional; details: HCT-116, 48 h, read-out: Activity; summary of the method: as §1
[7] = system: PC-3; assay: Cytotoxicity against human PC3 cells after 48 hrs by SRB assay; assay type: functional, cell-based; details: PC-3, 48 h
Summary of the method: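 Second-stage NCI-60 panel run by the NCI Developmental Therapeutics Program, covering nine tumour subpanels. Five concentrations were tested: 0.01, 0.1, 1, 10 and 100 μM. Percentage growth at each level was plotted against log10 drug concentration. GI50, TGI and LC50 were read from these dose-response curves. Subpanel MID values were divided into the full-panel MID to give selectivity ratios.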

[8] = system: UACC-257; assay: Cytotoxicity against human UACC257 cells assessed as cell growth at 10 uM after 48 hrs by SRB assay relative to control; assay type: functional; details: UACC-257, 48 h, read-out: Activity; summary of the method: as §3
[9] = system: IGROV-1; assay: Cytotoxicity against human IGROV1 cells assessed as cell growth at 10 uM after 48 hrs by SRB assay relative to control; assay type: functional; details: IGROV-1, 48 h, read-out: Activity; summary of the method: as §1
[10] = system: CAKI-1; assay: Cytotoxicity against human Caki1 cells assessed as cell growth at 10 uM after 48 hrs by SRB assay relative to control; assay type: functional; details: CAKI-1, 48 h, read-out: Activity; summary of the method: as §1
[11] = system: NCI-H460; assay: Cytotoxicity against human NCI-H460 cells assessed as cell growth at 10 uM after 48 hrs by SRB assay relative to control; assay type: functional; details: NCI-H460, 48 h, read-out: Activity; summary of the method: as §2
[12] = system: NCI-H23; assay: Cytotoxicity against human NCI-H23 cells assessed as cell growth at 10 uM after 48 hrs by SRB assay relative to control; assay type: functional; details: NCI-H23, 48 h, read-out: Activity; summary of the method: as §2
[13] = system: SF-539; assay: Cytotoxicity against human SF539 cells assessed as cell growth at 10 uM after 48 hrs by SRB assay relative to control; assay type: functional; details: SF-539, 48 h, read-out: Activity; summary of the method: as §2
[14] = system: NCI-H522; assay: Cytotoxicity against human NCI-H522 cells assessed as cell growth at 10 uM after 48 hrs by SRB assay relative to control; assay type: functional; details: NCI-H522, 48 h, read-out: Activity; summary of the method: as §2
[15] = system: UO-31; assay: Cytotoxicity against human UO31 cells assessed as cell growth at 10 uM after 48 hrs by SRB assay relative to control; assay type: functional; details: UO-31, 48 h, read-out: Activity; summary of the method: as §3
[16] = system: MOLT-4; assay: Cytotoxicity against human MOLT4 cells assessed as cell growth at 10 uM after 48 hrs by SRB assay relative to control; assay type: functional; details: MOLT-4, 48 h, read-out: Activity; summary of the method: as §2
[17] = system: MCF7; assay: Cytotoxicity against human MCF7 cells assessed as cell growth at 10 uM after 48 hrs by SRB assay relative to control; assay type: functional; details: MCF7, 48 h, read-out: Activity; summary of the method: as §1
[18] = system: LOX IMVI; assay: Cytotoxicity against human LOXIMVI cells assessed as cell growth at 10 uM after 48 hrs by SRB assay relative to control; assay type: functional; details: read-out: Activity; summary of the method: as §1
[19] = Cytotoxicity against human EKVX cells assessed as cell growth at 10 uM after 48 hrs by SRB assay relative to control; assay type: functional; details: read-out: Activity; summary of the method: as §1
[20] = system: BT-549; assay: Cytotoxicity against human BT549 cells assessed as cell growth at 10 uM after 48 hrs by SRB assay relative to control; assay type: functional; details: BT-549, 48 h, read-out: Activity; summary of the method: as §1
[21] = system: HCC 2998; assay: Cytotoxicity against human HCC2998 cells assessed as cell growth at 10 uM after 48 hrs by SRB assay relative to control; assay type: functional; details: HCC 2998, 48 h, read-out: Activity; summary of the method: as §1
[22] = system: SR; assay: Cytotoxicity against human SR cells assessed as cell growth at 10 uM after 48 hrs by SRB assay relative to control; assay type: functional; details: read-out: Activity; summary of the method: as §3
[23] = system: UACC-62; assay: Cytotoxicity against human UACC62 cells assessed as cell growth at 10 uM after 48 hrs by SRB assay relative to control; assay type: functional; details: UACC-62, 48 h, read-out: Activity; summary of the method: as §3
[24] = system: TK-10; assay: Cytotoxicity against human TK10 cells assessed as cell growth at 10 uM after 48 hrs by SRB assay relative to control; assay type: functional; details: TK-10, 48 h, read-out: Activity; summary of the method: as §3
[25] = system: T47D; assay: Cytotoxicity against human T47D cells assessed as cell growth at 10 uM after 48 hrs by SRB assay relative to control; assay type: functional; details: read-out: Activity; summary of the method: as §3
[26] = system: SK-MEL-5; assay: Cytotoxicity against human SK-MEL-5 cells assessed as cell growth at 10 uM after 48 hrs by SRB assay relative to control; assay type: functional; details: SK-MEL-5, 48 h, read-out: Activity; summary of the method: as §2
[27] = system: DU-145; assay: Cytotoxicity against human DU145 cells assessed as cell growth at 10 uM after 48 hrs by SRB assay relative to control; assay type: functional; details: DU-145, 48 h, read-out: Activity; summary of the method: as §1
[28] = system: COLO 205; assay: Cytotoxicity against human COLO205 cells assessed as cell growth at 10 uM after 48 hrs by SRB assay relative to control; assay type: functional; details: COLO 205, 48 h, read-out: Activity; summary of the method: as §1

SMILES	growth at 10 µM [1]	growth at 10 µM [2]	growth at 10 µM [3]	growth at 10 µM [4]	growth at 10 µM [5]	growth at 10 µM [6]	IC50 [7]	growth at 10 µM [8]	growth at 10 µM [9]	growth at 10 µM [10]	growth at 10 µM [11]	growth at 10 µM [12]	growth at 10 µM [13]	growth at 10 µM [14]	growth at 10 µM [15]	growth at 10 µM [16]	growth at 10 µM [17]	growth at 10 µM [18]	growth at 10 µM [19]	growth at 10 µM [20]	further results
O=C1c2ccccc2C(=O)c2c1cc(Sc1cc(Cl)ccc1Cl)c1nsnc21	94.3%	65.1%	90.7%	72.5%	47%	81.9%	> 15 µM	119%	78.1%	108%	101%	74.6%	88.7%	91.3%	91.5%	1.27%	85.2%	73%	109%	79.7%	growth at 10 µM [21]: 109%; growth at 10 µM [22]: 41.1%; growth at 10 µM [23]: 94.1%; growth at 10 µM [24]: 112%; growth at 10 µM [25]: 63.4%; growth at 10 µM [26]: 109%; growth at 10 µM [27]: 102%; growth at 10 µM [28]: 110%
Cc1cc(C)cc(Sc2cc3c(c4nsnc24)C(=O)c2ccccc2C3=O)c1	102%	93.5%	116%	105%	80.6%	92.3%	> 15 µM	116%	96.7%	91%	105%	90.4%	94.9%	106%	69.1%	71.4%	75.8%	90.2%	100%	95.1%	growth at 10 µM [21]: 109%; growth at 10 µM [22]: 78.4%; growth at 10 µM [23]: 103%; growth at 10 µM [24]: 132%; growth at 10 µM [25]: 81.1%; growth at 10 µM [26]: 107%; growth at 10 µM [27]: 122%; growth at 10 µM [28]: 106%
Cc1ccccc1Sc1cc2c(c3nsnc13)C(=O)c1ccccc1C2=O	96.8%	89.9%	53.7%	83.7%	76.3%	92.2%	> 15 µM	87.3%	80.1%	81.5%	88.9%	53.2%	78%	74.8%	62.1%	67.3%	66.1%	30%	105%	95.3%	growth at 10 µM [21]: 124%; growth at 10 µM [22]: 23%; growth at 10 µM [23]: 90.7%; growth at 10 µM [24]: 123%; growth at 10 µM [25]: 51.9%; growth at 10 µM [26]: 87.5%; growth at 10 µM [27]: 102%; growth at 10 µM [28]: 99.2%
CSc1ccc(Sc2cc3c(c4nsnc24)C(=O)c2ccccc2C3=O)cc1	105%	4.31%	82.2%	96.5%	75.1%	102%	> 15 µM	110%	95.7%	99.4%	106%	81.5%	96.5%	95.4%	67.6%	59.9%	82.9%	69%	114%	108%	growth at 10 µM [21]: 111%; growth at 10 µM [22]: 96.3%; growth at 10 µM [23]: 111%; growth at 10 µM [24]: 128%; growth at 10 µM [25]: 86.6%; growth at 10 µM [26]: 101%; growth at 10 µM [27]: 101%; growth at 10 µM [28]: 117%
COc1ccc(Sc2cc3c(c4nsnc24)C(=O)c2ccccc2C3=O)cc1	89.5%	91.4%	113%	96.7%	79%	94.6%	> 15 µM	118%	103%	108%	107%	89.1%	93.5%	95.7%	68.3%	82.9%	93.8%	90.2%	149%	92.9%	growth at 10 µM [21]: 107%; growth at 10 µM [22]: 102%; growth at 10 µM [23]: 109%; growth at 10 µM [24]: 136%; growth at 10 µM [25]: 89.7%; growth at 10 µM [26]: 106%; growth at 10 µM [27]: 112%; growth at 10 µM [28]: 112%
